Assay results: ChEMBL document CHEMBL1629483, “Synthesis of novel chiral Δ2-isoxazoline derivatives related to ABT-418 and estimation of their affinity at neuronal nicotinic acetylcholine receptor subtypes” (Eur J Med Chem, 2010)

Assays:
[1] = target: Neuronal acetylcholine receptor; alpha4/beta2 (Rattus norvegicus, UniProt P09483+P12390); assay: Displacement of [3H]epibatidine from alpha4beta2 nAChR in rat cortical membranes by beta counting; type: cell membranes, Membrane
Summary of the method: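 Rat cortex membranes were washed twice by homogenisation in pH 7.4 phosphate/1 M NaCl/EDTA/EGTA/PMSF buffer and 60,000g spins, then resuspended in pH 7 Tris buffer. Nonspecific binding used 100 nM epibatidine. Filtered on PEI-soaked GF/C. Ki from three independent competition curves (LIGAND).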

[2] = target: Neuronal acetylcholine receptor subunit alpha-7 (Rattus norvegicus, UniProt Q05941); assay: Displacement of [125I]-alpha-Bungarotoxin from alpha7 nAChR rat cortical membranes by gamma counting; type: cell membranes, Membrane
Summary of the method: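 Rat cortex membranes, prepared by twice-repeated homogenisation and high-speed centrifugation, were pre-incubated with compound for 30 min at r.t. Filtered on PEI-soaked GF/C filters and gamma counted. Ki from three independent competition experiments, fitted together with three saturation experiments by non-linear least squares (LIGAND).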

[3] = target: T1, Muscarinic acetylcholine receptor M1 (Homo sapiens) (UniProt P11229); assay: Displacement of [3H]quinuclidinyl benzylate from human muscarinic M1 receptor expressed in CHO cells at 10 uM; type: cell-based
T1 sequence (whole entry): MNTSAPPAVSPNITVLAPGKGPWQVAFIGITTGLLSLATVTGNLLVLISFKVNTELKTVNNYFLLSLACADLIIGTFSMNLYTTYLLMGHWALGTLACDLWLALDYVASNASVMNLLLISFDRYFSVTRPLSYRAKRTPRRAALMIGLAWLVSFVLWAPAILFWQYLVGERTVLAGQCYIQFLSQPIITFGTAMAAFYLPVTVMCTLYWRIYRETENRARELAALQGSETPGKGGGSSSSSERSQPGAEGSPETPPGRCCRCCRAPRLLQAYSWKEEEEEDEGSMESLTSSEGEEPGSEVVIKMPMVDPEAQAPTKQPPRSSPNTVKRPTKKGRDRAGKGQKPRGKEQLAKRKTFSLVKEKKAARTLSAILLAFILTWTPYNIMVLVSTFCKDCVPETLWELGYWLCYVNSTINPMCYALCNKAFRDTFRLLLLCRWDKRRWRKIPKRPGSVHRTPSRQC

[4] = target: T2, Muscarinic acetylcholine receptor M2 (Homo sapiens) (UniProt P08172); assay: Displacement of [3H]quinuclidinyl benzylate from human muscarinic M2 receptor expressed in CHO cells at 10 uM; type: cell-based
T2 sequence (whole entry): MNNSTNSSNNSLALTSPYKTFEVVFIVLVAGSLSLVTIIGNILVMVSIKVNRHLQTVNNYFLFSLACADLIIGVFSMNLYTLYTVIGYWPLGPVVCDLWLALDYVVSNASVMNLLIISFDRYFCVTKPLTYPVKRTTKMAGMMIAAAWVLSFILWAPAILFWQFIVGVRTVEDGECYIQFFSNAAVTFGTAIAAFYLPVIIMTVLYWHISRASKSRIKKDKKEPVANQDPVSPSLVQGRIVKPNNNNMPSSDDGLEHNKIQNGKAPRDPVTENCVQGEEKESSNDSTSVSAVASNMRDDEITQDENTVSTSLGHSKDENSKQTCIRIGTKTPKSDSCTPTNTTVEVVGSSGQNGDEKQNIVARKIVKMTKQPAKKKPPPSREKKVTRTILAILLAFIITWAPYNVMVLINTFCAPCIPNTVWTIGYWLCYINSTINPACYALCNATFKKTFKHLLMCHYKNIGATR
Summary of the method: (§1)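 Single-concentration preliminary screen on membranes of transfected CHO cells expressing human M2 or M5 receptors, labelled with [3H]quinuclidinyl benzylate. Read-out was percent inhibition of radioligand binding.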

[5] = target: Muscarinic acetylcholine receptor M3 (Homo sapiens) (UniProt P20309); assay: Displacement of [3H]quinuclidinyl benzylate from human muscarinic M3 receptor expressed in CHO cells at 10 uM; type: cell-based
[6] = target: T3, Muscarinic acetylcholine receptor M4 (Homo sapiens) (UniProt P08173); assay: Displacement of [3H]quinuclidinyl benzylate from human muscarinic M4 receptor expressed in CHO cells at 10 uM; type: cell-based
T3 sequence (whole entry): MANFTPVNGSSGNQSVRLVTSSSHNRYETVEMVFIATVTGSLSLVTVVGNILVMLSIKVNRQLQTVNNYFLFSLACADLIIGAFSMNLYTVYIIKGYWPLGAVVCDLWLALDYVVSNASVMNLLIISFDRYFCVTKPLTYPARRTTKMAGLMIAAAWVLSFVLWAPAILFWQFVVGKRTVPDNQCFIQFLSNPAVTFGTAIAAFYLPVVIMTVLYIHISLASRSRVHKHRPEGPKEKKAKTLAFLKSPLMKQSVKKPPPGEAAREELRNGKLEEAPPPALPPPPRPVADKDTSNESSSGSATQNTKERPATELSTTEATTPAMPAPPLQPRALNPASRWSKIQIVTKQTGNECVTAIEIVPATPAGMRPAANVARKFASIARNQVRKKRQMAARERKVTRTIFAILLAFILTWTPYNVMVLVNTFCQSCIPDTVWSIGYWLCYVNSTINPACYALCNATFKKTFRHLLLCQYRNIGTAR

[7] = target: T4, Muscarinic acetylcholine receptor M5 (Homo sapiens) (UniProt P08912); assay: Displacement of [3H]quinuclidinyl benzylate from human muscarinic M5 receptor expressed in CHO cells at 10 uM; type: cell-based; summary of the method: as §1
T4 sequence (whole entry): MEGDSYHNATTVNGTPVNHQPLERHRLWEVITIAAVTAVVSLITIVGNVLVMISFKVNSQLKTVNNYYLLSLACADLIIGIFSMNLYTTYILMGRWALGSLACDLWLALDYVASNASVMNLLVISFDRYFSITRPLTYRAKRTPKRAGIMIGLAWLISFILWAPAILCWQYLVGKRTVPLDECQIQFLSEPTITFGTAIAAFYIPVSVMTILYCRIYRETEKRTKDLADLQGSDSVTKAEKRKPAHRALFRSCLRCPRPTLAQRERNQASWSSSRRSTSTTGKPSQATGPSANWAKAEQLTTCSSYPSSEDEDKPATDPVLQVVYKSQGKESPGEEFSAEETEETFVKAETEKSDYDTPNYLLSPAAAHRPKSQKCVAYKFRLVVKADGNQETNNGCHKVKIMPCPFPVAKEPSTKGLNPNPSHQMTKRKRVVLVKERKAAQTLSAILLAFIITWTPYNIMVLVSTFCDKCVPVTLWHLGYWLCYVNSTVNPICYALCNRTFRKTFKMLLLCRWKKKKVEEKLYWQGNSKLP

Chain of Neuronal acetylcholine receptor subunit alpha-7 (Q05941 whole entry): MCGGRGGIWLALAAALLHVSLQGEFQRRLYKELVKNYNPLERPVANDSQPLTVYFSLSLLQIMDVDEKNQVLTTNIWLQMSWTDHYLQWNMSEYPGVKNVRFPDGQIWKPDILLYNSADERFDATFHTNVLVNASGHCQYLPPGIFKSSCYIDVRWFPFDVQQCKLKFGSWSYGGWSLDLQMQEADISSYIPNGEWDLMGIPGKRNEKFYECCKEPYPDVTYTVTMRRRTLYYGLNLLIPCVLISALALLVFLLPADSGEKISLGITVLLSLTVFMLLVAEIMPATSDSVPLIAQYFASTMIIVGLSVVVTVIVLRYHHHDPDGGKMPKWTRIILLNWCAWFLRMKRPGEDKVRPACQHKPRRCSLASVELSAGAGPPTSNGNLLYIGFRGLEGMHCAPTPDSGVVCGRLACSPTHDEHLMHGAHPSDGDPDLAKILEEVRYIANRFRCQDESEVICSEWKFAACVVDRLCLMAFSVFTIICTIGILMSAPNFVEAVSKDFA
Chain of Muscarinic acetylcholine receptor M3 (Homo sapiens) (P20309 whole entry, looked up): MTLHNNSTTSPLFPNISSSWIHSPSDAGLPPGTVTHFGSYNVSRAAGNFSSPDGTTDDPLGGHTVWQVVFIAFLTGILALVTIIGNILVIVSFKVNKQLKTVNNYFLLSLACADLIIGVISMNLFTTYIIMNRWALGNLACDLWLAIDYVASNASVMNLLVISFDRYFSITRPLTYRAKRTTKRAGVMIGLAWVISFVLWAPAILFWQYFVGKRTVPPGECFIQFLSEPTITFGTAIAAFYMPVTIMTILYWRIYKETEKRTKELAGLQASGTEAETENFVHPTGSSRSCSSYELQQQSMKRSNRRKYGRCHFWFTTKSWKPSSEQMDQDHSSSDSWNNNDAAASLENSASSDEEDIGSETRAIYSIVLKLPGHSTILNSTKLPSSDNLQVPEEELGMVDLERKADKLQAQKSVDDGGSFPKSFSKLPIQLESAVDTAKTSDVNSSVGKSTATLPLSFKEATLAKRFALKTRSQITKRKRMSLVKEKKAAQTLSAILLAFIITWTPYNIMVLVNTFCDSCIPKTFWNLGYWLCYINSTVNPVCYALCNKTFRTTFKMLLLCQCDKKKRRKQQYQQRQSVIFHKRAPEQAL
Chain of Neuronal acetylcholine receptor; alpha4/beta2 (P09483 whole entry): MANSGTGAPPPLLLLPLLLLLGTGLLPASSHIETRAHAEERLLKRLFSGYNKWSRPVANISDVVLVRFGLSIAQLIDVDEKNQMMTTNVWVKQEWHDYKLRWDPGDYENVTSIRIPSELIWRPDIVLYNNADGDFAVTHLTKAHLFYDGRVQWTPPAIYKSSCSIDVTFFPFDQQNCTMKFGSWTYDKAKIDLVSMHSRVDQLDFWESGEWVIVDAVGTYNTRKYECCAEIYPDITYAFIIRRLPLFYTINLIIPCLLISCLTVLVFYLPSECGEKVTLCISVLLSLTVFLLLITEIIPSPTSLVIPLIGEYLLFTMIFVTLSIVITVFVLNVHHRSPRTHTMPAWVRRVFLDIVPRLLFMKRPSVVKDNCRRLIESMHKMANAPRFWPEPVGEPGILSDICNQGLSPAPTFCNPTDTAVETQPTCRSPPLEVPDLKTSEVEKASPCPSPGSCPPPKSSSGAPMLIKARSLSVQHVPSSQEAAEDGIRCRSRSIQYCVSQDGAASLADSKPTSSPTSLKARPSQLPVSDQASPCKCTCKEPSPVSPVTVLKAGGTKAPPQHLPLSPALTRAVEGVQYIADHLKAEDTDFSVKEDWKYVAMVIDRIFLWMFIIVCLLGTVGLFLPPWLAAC
Chain of Neuronal acetylcholine receptor; alpha4/beta2 (P12390 whole entry): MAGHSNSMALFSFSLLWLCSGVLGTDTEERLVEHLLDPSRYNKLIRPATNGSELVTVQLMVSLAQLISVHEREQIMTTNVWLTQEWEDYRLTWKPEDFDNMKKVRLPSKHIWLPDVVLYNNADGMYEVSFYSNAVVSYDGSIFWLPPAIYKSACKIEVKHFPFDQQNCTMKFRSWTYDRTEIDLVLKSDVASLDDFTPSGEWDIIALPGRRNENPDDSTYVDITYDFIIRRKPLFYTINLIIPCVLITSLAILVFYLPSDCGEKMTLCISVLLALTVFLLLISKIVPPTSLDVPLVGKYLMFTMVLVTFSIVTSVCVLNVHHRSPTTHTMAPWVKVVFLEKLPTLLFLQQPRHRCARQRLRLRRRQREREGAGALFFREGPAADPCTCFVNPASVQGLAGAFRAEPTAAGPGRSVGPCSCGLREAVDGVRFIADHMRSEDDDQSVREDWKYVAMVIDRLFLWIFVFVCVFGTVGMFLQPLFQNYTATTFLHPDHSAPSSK

Structure (SMILES) | Ki [1] [µM] | Ki [2] [µM] | Activity [3] [%] | Activity [4] [%] | Activity [5] [%] | Activity [6] [%] | Activity [7] [%]
CC(C)(C)OC1=NO[C@H]([C@@H]2CCCN2)C1 | 184 | > 500 | < 50 | < 50 | < 50 | < 50 | < 50
CN1CCC[C@H]1[C@H]1CC(Br)=NO1 | 3.8 | 43 | < 50 | < 50 | < 50 | < 50 | < 50
CC1=NO[C@H]([C@@H]2CCCN2)C1 | 5.1 | 0.44 | < 50 | < 50 | < 50 | < 50 | < 50
CC1=NO[C@@H]([C@@H]2CCCN2C)C1 | 12 | 325 | < 50 | < 50 | < 50 | < 50 | < 50
COC1=NO[C@H]([C@@H]2CCCN2)C1 | 50 | 11.3 | < 50 | < 50 | < 50 | < 50 | < 50
BrC1=NO[C@@H]([C@@H]2CCCN2)C1 | 4.2 | 35 | < 50 | < 50 | < 50 | < 50 | < 50
COC1=NO[C@@H]([C@@H]2CCCN2)C1 | 28 | 277 | < 50 | < 50 | < 50 | < 50 | < 50
CC1=NO[C@@H]([C@@H]2CCCN2)C1 | 18 | 40 | < 50 | < 50 | < 50 | < 50 | < 50
COC1=NO[C@@H]([C@@H]2CCCN2C)C1 | 10.3 | 2.9 | < 50 | < 50 | < 50 | < 50 | < 50
